From ChEMBL document CHEMBL1123269, “Synthesis and antitumor activity of certain 3-beta-D-ribofuranosyl-1,2,4-triazolo[3,4-f]-1,2,4-triazines related to formycin prepared via ring closure of a 1,2,4-triazine precursor” (1986) come the findings set out here.

Structures are written as SMILES.

Common to all, as to type: functional
For experiment [1], the system named is CCRF-CEM. As to the kind of experiment: Concentration that produced 50% inhibition of CCRF-CEM leukemia tumor cell growth was determined. Conditions: Homo sapiens, read-out: ID50 (the source's name). A digest of the protocol:
(§1)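 Assay in CCRF-CEM human T-lymphoblastic leukemia cells (mycoplasma-free; suspension in RPMI-1640, 10% fetal bovine serum, 20 mM Hepes). Seeded at 5 × 10⁴ cells/mL with compound at 0.1–100 μM final in 0.5-log steps, triplicate, for 92 h at 37 °C in humidified 5% CO₂. Electronic cell count gave growth as % of control (Me₂SO-matched where relevant). ID₅₀ was taken from the plot.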

The test system of experiment [2] is L1210. Briefly: Concentration that produced 50% inhibition of L1210 leukemia tumor cell growth was determined. Conditions: Mus musculus, read-out: ID50 (the source's name). A digest of the protocol:
(§2)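 L1210 murine lymphocytic leukemia cells, mycoplasma-free, grown in suspension in RPMI-1640 with 10% fetal bovine serum and 20 mM Hepes. Inoculum 5 × 10⁴ cells/mL with compound at 0.1–100 μM final (0.5-log steps), in triplicate. Incubated 48 h at 37 °C, humidified 5% CO₂. Growth was measured by Coulter count as % of untreated control, or of a matched Me₂SO control. ID₅₀ was read from the %-control vs concentration plot.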

Experiment [3] can be described thus: Concentration that produced 50% inhibition of WIL2 leukemia tumor cell growth was determined. Conditions: Homo sapiens, read-out: ID50 (the source's name). A digest of the protocol:
(§3)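 WIL2 human B-lymphoblastic leukemia cells were kept mycoplasma-free in suspension culture in RPMI-1640 with 10% fetal bovine serum and 20 mM Hepes. Triplicate wells held 5 × 10⁴ cells/mL and compound at 0.1–100 μM final (0.5-log dilutions), for 72 h at 37 °C in 5% CO₂. Coulter cell counts gave growth as % of untreated or Me₂SO-matched controls. ID₅₀ came from the concentration plot.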

The test system of experiment [4] is CCRF-CEM. Briefly: Concentration that produced 50% inhibition of CCRF-CEM leukemia tumor cell growth was determined at 100 uM. Conditions: Homo sapiens. A digest of the protocol: as §1
The test system of experiment [5] is L1210. As to the kind of experiment: Concentration that produced 50% inhibition of L1210 leukemia tumor cell growth was determined at 100 uM. Conditions: Mus musculus. In a few lines: as §2
Experiment [6] can be described thus: Concentration that produced 50% inhibition of WIL2 leukemia tumor cell growth was determined at 100 uM. Conditions: Homo sapiens. A digest of the protocol:
as §3

Take `Nc1nc(N)c2nnc([C@@H]3O[C@H](CO)[C@@H](O)[C@H]3O)n2n1`: the figures for the IC50 (with CCRF-CEM [1]; in the experiment with L1210 [2]; in experiment [3]) were 44.7 µM, 16.3 µM and 45.8 µM, respectively.

A word on the inhibition: it is how much of the control response was suppressed. A lower inhibition goes with little suppression. Regarding `Nc1nn2c([C@@H]3O[C@H](CO)[C@@H](O)[C@H]3O)nnc2c(=O)[nH]1`, the inhibition at 100 µM was 30% in the experiment with CCRF-CEM [4], 47% with L1210 [5] and 35% in experiment [6].

Consider `Nc1ncnn2c([C@@H]3O[C@H](CO)[C@@H](O)[C@H]3O)nnc12`, for which the IC50 was 5 µM in the experiment on CCRF-CEM [1], 6.3 µM with L1210 [2] and 7.3 µM in experiment [3].

As to `Nc1ncnc2c([C@@H]3O[C@H](CO)[C@@H](O)[C@H]3O)[nH]nc12` [FORMYCIN], the IC50 in the experiment with CCRF-CEM [1] amounted to 6.1 µM; in the experiment on L1210 [2], 27.6 µM; in experiment [3], 6.2 µM.

In the case of `O=C1N=CN=C2C([C@@H]3O[C@H](CO)[C@@H](O)[C@H]3O)=NNC12` (stereo partly drawn), the IC50 came to 8.4 µM in the experiment with CCRF-CEM [1], 31.6 µM in the experiment with L1210 [2] and 7.5 µM in experiment [3].

For the compound `Nc1nn2c([C@@H]3O[C@H](CO)[C@@H](O)[C@H]3O)nnc2c(=S)[nH]1`, in the experiment with CCRF-CEM [1], the IC50 worked out at 67 µM.

On to `O=c1[nH]cnn2c([C@@H]3O[C@H](CO)[C@@H](O)[C@H]3O)nnc12`, for which the IC50 in the experiment with L1210 [2] worked out at 7 µM; in experiment [3] it was 15 µM.
